From ChEMBL document CHEMBL4145662, “Novel Nonsteroidal Progesterone Receptor (PR) Antagonists with a Phenanthridinone Skeleton” (ACS Med Chem Lett, 2018)
pIC50: −log10 of the molar value. Calls of active or inactive are those of the source. No cut-off for these calls is given here.

How the values were obtained:
[1] = molecular target: T1, Progesterone receptor (Homo sapiens) (UniProt P06401); assay: Antagonist activity at PR in human T47D cells assessed as inhibition of progesterone-induced beta1-Na/K-ATPase expression at 0.1 to 10 uM measured after 24 hrs by Western blot analysis; assay type: cell-based
T1 sequence (whole entry): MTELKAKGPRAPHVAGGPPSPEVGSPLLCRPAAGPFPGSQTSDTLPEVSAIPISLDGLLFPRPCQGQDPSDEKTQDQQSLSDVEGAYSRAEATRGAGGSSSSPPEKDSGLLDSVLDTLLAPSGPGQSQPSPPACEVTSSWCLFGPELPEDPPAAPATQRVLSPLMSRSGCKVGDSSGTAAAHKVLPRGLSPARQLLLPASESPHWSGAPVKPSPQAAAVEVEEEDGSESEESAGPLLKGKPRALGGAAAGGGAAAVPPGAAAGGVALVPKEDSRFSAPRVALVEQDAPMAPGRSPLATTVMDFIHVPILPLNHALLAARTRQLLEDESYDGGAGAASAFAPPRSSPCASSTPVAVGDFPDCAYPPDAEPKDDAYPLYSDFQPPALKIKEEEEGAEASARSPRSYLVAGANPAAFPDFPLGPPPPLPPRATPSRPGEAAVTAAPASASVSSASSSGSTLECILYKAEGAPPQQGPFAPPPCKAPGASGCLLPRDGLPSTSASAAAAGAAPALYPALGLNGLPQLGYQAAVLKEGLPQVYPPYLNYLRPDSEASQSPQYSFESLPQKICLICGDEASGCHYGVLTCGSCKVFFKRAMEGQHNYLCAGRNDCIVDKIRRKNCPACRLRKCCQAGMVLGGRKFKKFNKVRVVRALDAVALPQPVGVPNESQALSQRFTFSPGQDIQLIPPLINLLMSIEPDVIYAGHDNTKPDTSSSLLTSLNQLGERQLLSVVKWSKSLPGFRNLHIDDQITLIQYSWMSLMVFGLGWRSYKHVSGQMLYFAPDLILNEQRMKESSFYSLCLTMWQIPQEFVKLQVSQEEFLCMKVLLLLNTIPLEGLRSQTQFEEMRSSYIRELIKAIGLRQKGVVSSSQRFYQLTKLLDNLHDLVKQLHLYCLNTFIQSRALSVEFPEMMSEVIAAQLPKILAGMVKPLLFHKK
Procedure, shortened: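 Validation in T47D cells by Western blotting of the β1 subunit of Na/K-ATPase, a PR-regulated protein.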

[2] = species on record: Homo sapiens; assay: Selectivity ratio of IC50 for human GAL4N-fused LXRbeta LBD expressed in HEK293 cells to IC50 for PR in human T47D cells assessed as inhibition of progesterone-induced alkaline phosphatase activity; assay type: cell-based
[3] = species on record: Homo sapiens; assay: Selectivity ratio of IC50 for human RORalpha1 expressed in HEK293 cells to IC50 for PR in human T47D cells assessed as inhibition of progesterone-induced alkaline phosphatase activity; assay type: cell-based
[4] = molecular target: T2, Glucocorticoid receptor (Homo sapiens, UniProt P04150); assay: Antagonist activity at human CMX-GRalpha expressed in HEK293 cells assessed as reduction in dexamethasone-induced transactivation activity after 24 hrs by luciferase reporter gene assay; assay type: cell-based
T2 sequence (P04150 whole entry): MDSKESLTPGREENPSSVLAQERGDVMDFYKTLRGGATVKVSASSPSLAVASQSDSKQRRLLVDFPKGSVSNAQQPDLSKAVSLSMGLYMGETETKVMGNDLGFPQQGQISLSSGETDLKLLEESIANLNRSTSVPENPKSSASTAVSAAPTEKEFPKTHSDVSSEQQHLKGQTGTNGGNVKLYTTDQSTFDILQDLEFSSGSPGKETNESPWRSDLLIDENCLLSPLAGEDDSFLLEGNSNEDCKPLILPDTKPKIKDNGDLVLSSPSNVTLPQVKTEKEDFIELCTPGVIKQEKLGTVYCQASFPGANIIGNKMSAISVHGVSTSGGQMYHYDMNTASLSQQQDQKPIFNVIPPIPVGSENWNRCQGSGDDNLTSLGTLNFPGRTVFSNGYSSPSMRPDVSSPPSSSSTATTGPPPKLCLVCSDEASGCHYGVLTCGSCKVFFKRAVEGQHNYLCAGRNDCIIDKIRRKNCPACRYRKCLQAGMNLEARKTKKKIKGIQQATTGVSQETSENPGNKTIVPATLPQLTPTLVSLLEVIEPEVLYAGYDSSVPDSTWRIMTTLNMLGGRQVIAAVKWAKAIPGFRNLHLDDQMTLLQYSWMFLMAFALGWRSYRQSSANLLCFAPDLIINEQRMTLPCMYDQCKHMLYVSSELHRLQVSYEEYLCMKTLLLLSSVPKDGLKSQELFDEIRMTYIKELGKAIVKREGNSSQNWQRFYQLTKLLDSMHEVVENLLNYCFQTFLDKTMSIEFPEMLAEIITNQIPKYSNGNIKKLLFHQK
Procedure, shortened: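 GRα antagonism measured by reporter gene assay with dexamethasone (1 nM) as agonist.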

[5] = molecular target: T3, Progesterone receptor (Homo sapiens, UniProt P06401); assay: Displacement of [1,2,6,7-3H]progesterone from recombinant human GST-tagged PGR LBD (678 to 933 residues) expressed in baculovirus-infected insect cells measured after 24 hrs by liquid scintillation counting method
T3 sequence (P06401 whole entry): T1 sequence (whole entry)

[6] = species on record: Homo sapiens; assay: Selectivity ratio of IC50 for human RORbeta1 expressed in HEK293 cells to IC50 for PR in human T47D cells assessed as inhibition of progesterone-induced alkaline phosphatase activity; assay type: cell-based
[7] = molecular target: T3, Progesterone receptor; assay: Agonist activity at PR in human T47D cells at 10 uM; assay type: cell-based
[8] = molecular target: T4, Oxysterols receptor LXR-alpha (Homo sapiens, UniProt Q13133); assay: Antagonist activity at human GAL4N-fused LXRalpha LBD expressed in HEK293 cells assessed as reduction in T0901317-induced transactivation activity after 24 hrs by luciferase reporter gene assay; assay type: cell-based
T4 sequence (Q13133 whole entry): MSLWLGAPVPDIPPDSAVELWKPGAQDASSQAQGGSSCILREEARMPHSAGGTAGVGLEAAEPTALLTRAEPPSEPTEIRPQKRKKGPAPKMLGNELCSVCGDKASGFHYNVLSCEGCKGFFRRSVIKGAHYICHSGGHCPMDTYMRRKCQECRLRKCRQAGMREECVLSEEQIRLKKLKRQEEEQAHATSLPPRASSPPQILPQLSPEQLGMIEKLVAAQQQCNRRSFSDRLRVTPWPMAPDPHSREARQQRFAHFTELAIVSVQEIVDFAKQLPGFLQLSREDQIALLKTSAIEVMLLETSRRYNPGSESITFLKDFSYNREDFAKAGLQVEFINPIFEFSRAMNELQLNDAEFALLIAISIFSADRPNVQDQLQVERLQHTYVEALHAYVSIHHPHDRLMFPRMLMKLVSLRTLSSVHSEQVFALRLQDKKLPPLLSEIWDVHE

inhibition [1] | pIC50 [4] | pIC50 [5] | Activity [7] | pIC50 [8] | Structure (SMILES) | Ratio IC50 [2] | Ratio IC50 [3] | Ratio IC50 [6]
Active | < 4.70 | 6.47 | Not Active | < 4.70 | Cc1cc(C(O)(C(F)(F)F)C(F)(F)F)cc2c1[nH]c(=O)c1cc(F)ccc12 | > 300 | > 300 | > 300
Active | < 4.70 | 5.82 | Not Active | < 4.70 | Cc1cc(C(O)(C(F)(F)F)C(F)(F)F)cc2c1[nH]c(=O)c1ccccc12 | > 100 | > 100 | > 100
Active | < 4.70 | 6.82 | Not Active | < 4.70 | Cc1cc(C(O)(C(F)(F)F)C(F)(F)F)cc2c3ccc(F)cc3c(=O)n(C)c12 | > 300 | > 300 | > 300
